Data set [1] is described as follows: Stability in rat plasma assessed as compound remaining at 50 uM at 37 degC after 60 mins by LC-MS/MS method. The data set is classed as ADME, cell-free. Particulars: read-out: Stability. Put shortly:
(§1)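 Prodrugs were incubated in rat or human plasma for 60 min. Disappearance of prodrug and concomitant appearance of ertapenem were followed by LC-MS/MS, and in selected cases monoesters from partial hydrolysis were also monitored. Ertapenem itself was incubated the same way as a control.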

Data set [2] is described as follows: Stability in human plasma assessed as compound remaining at 50 uM at 37 degC after 60 mins by LC-MS/MS method. Particulars: read-out: Stability. The data set is classed as ADME, cell-free. In a few lines: as §1
Data set [3] in a line: Stability in pH 2.0 simulated gastric fluid assessed as compound degradation to beta-lactam ring open products at 1 uM after 60 mins by LC-MS/MS method. The data set is classed as ADME. Particulars: read-out: Drug degradation. Put shortly: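 Incubation was in simulated gastric fluid (SGF, pH 2.0) for 60 min, with loss to the β-lactam ring-opened product measured by LC-MS/MS.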

A short description of data set [4]: Stability in pH 6.5 simulated gastrointestinal fluid assessed as compound remaining at 50 uM after 3 hrs by LC-MS/MS method. Particulars: read-out: Stability. The data set is classed as ADME. Put shortly:
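Compounds at 50 μM were incubated in fasted-state simulated intestinal fluid (FaSSIF, pH 6.5) for over 3 h. Percent remaining was determined by LC-MS/MS.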

A short description of data set [5]: Stability in pH 7.4 phosphate buffer assessed as compound remaining at 50 uM after 3 hrs by LC-MS/MS method. The data set is classed as physicochemical. Particulars: read-out: Stability.

For the molecule `C[C@@H](O)[C@H]1C(=O)N2C(C(=O)OCOC(=O)OC3CCCCC3)=C(S[C@@H]3CN[C@H](C(=O)Nc4cccc(C(=O)O)c4)C3)[C@H](C)[C@H]12`, the remaining at 1 h, 50 µM in data set [1] came out at 0%; in data set [2] it was 46%. Besides, the degraded at 1 h, 1 µM in data set [3] is > 25%. Also, the remaining at 3 h, 50 µM in data set [4] and in data set [5] was > 95% each time.
In the case of `CCOC(=O)OCOC(=O)C1=C(S[C@@H]2CN[C@H](C(=O)Nc3cccc(C(=O)O)c3)C2)[C@H](C)[C@@H]2[C@@H]([C@@H](C)O)C(=O)N12`, the remaining at 1 h, 50 µM in data set [1] turned out to be 0%; in data set [2] it was 10%. Moreover, the degraded at 1 h, 1 µM in data set [3] was > 25%. Besides, the remaining at 3 h, 50 µM in data set [4] and in data set [5] was > 95% in each case.
In the case of `CCOC(=O)OCOC(=O)C1=C(S[C@@H]2CN[C@H](C(=O)Nc3cccc(C(=O)OCOC(=O)OCC)c3)C2)[C@H](C)[C@@H]2[C@@H]([C@@H](C)O)C(=O)N12`, the remaining at 1 h, 50 µM was 0% in data set [1] and 1% in data set [2]. In addition, the degraded at 1 h, 1 µM in data set [3] is > 25%. Besides, the remaining at 3 h, 50 µM in data set [4] and in data set [5] was > 95% in each case.
With `Cc1oc(=O)oc1COC(=O)N1C[C@@H]2C[C@H]1C(=O)Nc1cccc(c1)C(=O)OCc1oc(=O)oc1COC(=O)C1=C(S2)[C@H](C)[C@@H]2[C@@H]([C@@H](C)O)C(=O)N12`, the remaining at 1 h, 50 µM in data set [1] and in data set [2] was 0% each time. The degraded at 1 h, 1 µM in data set [3] was > 25%. In addition, the remaining at 3 h, 50 µM in data set [4] and in data set [5] was > 95% throughout.
Take `C[C@@H](O)[C@H]1C(=O)N2C(C(=O)O)=C(S[C@@H]3CN[C@H](C(=O)Nc4cccc(C(=O)OCC(F)(F)F)c4)C3)[C@H](C)[C@H]12`: the degraded at 1 h, 1 µM in data set [3] is > 25%. For the same molecule, the remaining at 3 h, 50 µM in data set [4] and in data set [5] was > 95% each time.
As to `C[C@@H](O)[C@H]1C(=O)N2C(C(=O)OCC(F)(F)F)=C(S[C@@H]3CN[C@H](C(=O)Nc4cccc(C(=O)O)c4)C3)[C@H](C)[C@H]12`, the remaining at 1 h, 50 µM in data set [1] is 7%; in data set [2] it was 80%. The degraded at 1 h, 1 µM in data set [3] was > 25%. For the same molecule, the remaining at 3 h, 50 µM in data set [4] and in data set [5] was > 95% in each case.
Consider `CCC(CC)C(=O)OCOC(=O)C1=C(S[C@@H]2CN[C@H](C(=O)Nc3cccc(C(=O)O)c3)C2)[C@H](C)[C@@H]2[C@@H]([C@@H](C)O)C(=O)N12`, for which the remaining at 1 h, 50 µM in data set [1] was 0%; in data set [2], 82%. The degraded at 1 h, 1 µM in data set [3] was > 25%. The remaining at 3 h, 50 µM in data set [4] and in data set [5] was > 95% each time.
Take `C[C@@H](O)[C@H]1C(=O)N2C(C(=O)OCOC(=O)C3CCCCC3)=C(S[C@@H]3CN[C@H](C(=O)Nc4cccc(C(=O)O)c4)C3)[C@H](C)[C@H]12`: the remaining at 1 h, 50 µM in data set [1] is 0%; in data set [2], 20%. The degraded at 1 h, 1 µM in data set [3] is > 25%. Besides, the remaining at 3 h, 50 µM in data set [4] and in data set [5] was > 95% in each case.
As for `CC(C)OC(=O)OCOC(=O)C1=C(S[C@@H]2CN[C@H](C(=O)Nc3cccc(C(=O)OCOC(=O)OC(C)C)c3)C2)[C@H](C)[C@@H]2[C@@H]([C@@H](C)O)C(=O)N12`, the figures for the remaining at 1 h, 50 µM in data set [1] and in data set [2] were 3% and 28%, respectively. Besides, the degraded at 1 h, 1 µM in data set [3] was > 25%. Besides, the remaining at 3 h, 50 µM in data set [4] and in data set [5] was > 95% each time.
`Cc1oc(=O)oc1COC(=O)N1C[C@@H]2C[C@H]1C(=O)Nc1cccc(c1)C(=O)OC/C=C/COC(=O)C1=C(S2)[C@H](C)[C@@H]2[C@@H]([C@@H](C)O)C(=O)N12`: the remaining at 1 h, 50 µM in data set [1] was found to be 0%; in data set [2], 17%. Besides, in data set [3], the degraded at 1 h, 1 µM was > 25%. Besides, the remaining at 3 h, 50 µM in data set [4] and in data set [5] was > 95% throughout.
Turning to `C[C@@H](O)[C@H]1C(=O)N2C(C(=O)OCOC(=O)C(C)(C)C)=C(S[C@@H]3CN[C@H](C(=O)Nc4cccc(C(=O)O)c4)C3)[C@H](C)[C@H]12`, the remaining at 1 h, 50 µM in data set [1] worked out at 0%; in data set [2], 45%. In addition, the degraded at 1 h, 1 µM in data set [3] was > 25%. Further, the remaining at 3 h, 50 µM in data set [4] and in data set [5] was > 95% throughout.
Regarding `C[C@@H](O)[C@H]1C(=O)N2C(C(=O)O)=C(S[C@@H]3CN[C@H](C(=O)Nc4cccc(C(=O)OCOC(=O)C(C)(C)C)c4)C3)[C@H](C)[C@H]12`, the remaining at 1 h, 50 µM in data set [1] is 0%; in data set [2], 53%. Further, the degraded at 1 h, 1 µM in data set [3] was > 25%. Besides, the remaining at 3 h, 50 µM in data set [4] and in data set [5] was > 95% each time.
For `C[C@@H](O)[C@H]1C(=O)N2C(C(=O)OCOC(=O)OC3CCCCC3)=C(S[C@@H]3CN[C@H](C(=O)Nc4cccc(C(=O)OCOC(=O)OC5CCCCC5)c4)C3)[C@H](C)[C@H]12`, the remaining at 1 h, 50 µM was determined as 10% in data set [1] and 96% in data set [2]. In addition, the degraded at 1 h, 1 µM in data set [3] is > 25%. Further, the remaining at 3 h, 50 µM in data set [4] and in data set [5] was > 95% throughout.
For the molecule `CCCCCCCCCCCCCCCCOC(=O)C1=C(S[C@@H]2CN[C@H](C(=O)Nc3cccc(C(=O)OCCCCCCCCCCCCCCCC)c3)C2)[C@H](C)[C@@H]2[C@@H]([C@@H](C)O)C(=O)N12`, the remaining at 1 h, 50 µM in data set [1] and in data set [2] was 89% in each case. Further, in data set [3], the degraded at 1 h, 1 µM is > 25%. Besides, the remaining at 3 h, 50 µM in data set [4] and in data set [5] was > 95% each time.
On to `CCC(CC)C(=O)OCOC(=O)C1=C(S[C@@H]2CN[C@H](C(=O)Nc3cccc(C(=O)OCOC(=O)C(CC)CC)c3)C2)[C@H](C)[C@@H]2[C@@H]([C@@H](C)O)C(=O)N12`, for which the remaining at 1 h, 50 µM in data set [1] was found to be 3%; in data set [2] it was 83%. Further, the degraded at 1 h, 1 µM in data set [3] was > 25%. Further, the remaining at 3 h, 50 µM in data set [4] and in data set [5] was > 95% each time.
In the case of `COC(=O)OCOC(=O)C1=C(S[C@@H]2CN[C@H](C(=O)Nc3cccc(C(=O)O)c3)C2)[C@H](C)[C@@H]2[C@@H]([C@@H](C)O)C(=O)N12`, the remaining at 1 h, 50 µM was found to be 0% in data set [1] and 33% in data set [2]. The degraded at 1 h, 1 µM in data set [3] was > 25%. Further, the remaining at 3 h, 50 µM in data set [4] and in data set [5] was > 95% in each case.
Consider `CC(C)OC(=O)OCOC(=O)C1=C(S[C@@H]2CN[C@H](C(=O)Nc3cccc(C(=O)O)c3)C2)[C@H](C)[C@@H]2[C@@H]([C@@H](C)O)C(=O)N12`, for which the values for the remaining at 1 h, 50 µM in data set [1] and in data set [2] were 0% and 62%, respectively. In data set [3], the degraded at 1 h, 1 µM was > 25%. Also, the remaining at 3 h, 50 µM in data set [4] and in data set [5] was > 95% each time.
As for `C[C@@H](O)[C@H]1C(=O)N2C(C(=O)OCOC(=O)OC(C)(C)C)=C(S[C@@H]3CN[C@H](C(=O)Nc4cccc(C(=O)OCOC(=O)OC(C)(C)C)c4)C3)[C@H](C)[C@H]12`, the remaining at 1 h, 50 µM in data set [1] amounted to 8%; in data set [2] it was 67%. Moreover, the degraded at 1 h, 1 µM in data set [3] was > 25%. In addition, the remaining at 3 h, 50 µM in data set [4] and in data set [5] was > 95% in each case.
`CCOC(=O)C1=C(S[C@@H]2CN[C@H](C(=O)Nc3cccc(C(=O)O)c3)C2)[C@H](C)[C@@H]2[C@@H]([C@@H](C)O)C(=O)N12`: the degraded at 1 h, 1 µM in data set [3] is > 25%. Also, the remaining at 3 h, 50 µM in data set [4] and in data set [5] was > 95% throughout.
As to `Cc1oc(=O)oc1COC(=O)c1cccc(NC(=O)[C@@H]2C[C@H](SC3=C(C(=O)O)N4C(=O)[C@H]([C@@H](C)O)[C@H]4[C@H]3C)CN2)c1`, the figures for the remaining at 1 h, 50 µM in data set [1] and in data set [2] were 0% and 12%, respectively. The degraded at 1 h, 1 µM in data set [3] was > 25%. The remaining at 3 h, 50 µM in data set [4] and in data set [5] was > 95% each time.
Take `CC(C)C(=O)OCOC(=O)c1cccc(NC(=O)[C@@H]2C[C@H](SC3=C(C(=O)O)N4C(=O)[C@H]([C@@H](C)O)[C@H]4[C@H]3C)CN2)c1`: the figures for the remaining at 1 h, 50 µM in data set [1] and in data set [2] were 0% and 26%, respectively. The degraded at 1 h, 1 µM in data set [3] was > 25%. Also, the remaining at 3 h, 50 µM in data set [4] and in data set [5] was > 95% in each case.
For the molecule `CC(C)OC(=O)c1cccc(NC(=O)[C@@H]2C[C@H](SC3=C(C(=O)O)N4C(=O)[C@H]([C@@H](C)O)[C@H]4[C@H]3C)CN2)c1`, in data set [3], the degraded at 1 h, 1 µM was > 25%. Further, the remaining at 3 h, 50 µM in data set [4] and in data set [5] was > 95% throughout.
In the case of `CC(C)OC(=O)C1=C(S[C@@H]2CN[C@H](C(=O)Nc3cccc(C(=O)O)c3)C2)[C@H](C)[C@@H]2[C@@H]([C@@H](C)O)C(=O)N12`, in data set [3], the degraded at 1 h, 1 µM was > 25%. Moreover, the remaining at 3 h, 50 µM in data set [4] and in data set [5] was > 95% throughout.
On to `CCOC(=O)c1cccc(NC(=O)[C@@H]2C[C@H](SC3=C(C(=O)O)N4C(=O)[C@H]([C@@H](C)O)[C@H]4[C@H]3C)CN2)c1`, for which the degraded at 1 h, 1 µM in data set [3] is > 25%. For the same molecule, the remaining at 3 h, 50 µM in data set [4] and in data set [5] was > 95% in each case.

Source of the values: ChEMBL document CHEMBL3351346, “Design, synthesis, structure-function relationship, bioconversion, and pharmacokinetic evaluation of ertapenem prodrugs” (J Med Chem, 2014).
